ChEMBL document CHEMBL6134766, “Design, synthesis, and evaluation of benzhydrylpiperazine-based novel dual COX-2/5-LOX inhibitors with anti-inflammatory and anti-cancer activity” (RSC Med Chem, 2025)
Activity calls are given as the source filed them. The calls are words filed in the database; no cut-off is given here.

Columns and labels:
Rattus norvegicus [1] = experiment: Anti-inflammatory activity in carrageenan-induced paw edema Wistar rat model assessed as decrease in IL-6 level in paw tissue at 5 to 20 mg/kg, po measured for 6 hrs by ELISA; type: functional, organism-based; details: dose 5-20 mg/kg
Procedure, shortened: (§1)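 Paw tissue taken from carrageenan-edema rats dosed orally at 5, 10 or 20 mg kg−1. Tissue rinsed in PBS pH 7.4, minced, homogenized, filtered and centrifuged at 2000 rpm for 20 min at 4 °C. Supernatant assayed by ELISA for PGE2, IL-6, TNF-α and IL-10. Data as mean ± SD.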

[2] = Toxicity in fasting Wistar rat assessed as ulceration at 5 mg/kg, po via gavage treated for 3 days consecutively by H and E staining based analysis (reference value: 0 %); type: organism-based; details: in vivo, 72 h, time 3 day
Procedure, shortened: (§2)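 Fasted rats, n = 6/group, gavaged once daily for 3 days in 0.3% Na CMC (vehicle control 0.3% CMC); killed under anaesthesia 6 h after day-3 dose; stomachs saline-washed, mucosa examined with hand lens; ulcer score, index and % ulceration by reported scoring; some stomachs formalin-fixed, H&E stained.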

Rattus norvegicus [3] = experiment: Anti-inflammatory activity in carrageenan-induced paw edema Wistar rat model assessed as swelling thickness of paw at 20 mg/kg, po measured after 2 hrs by digital vernier caliper (reference value: 8.65 +/- 0.53 millimeter); type: functional
Rattus norvegicus [4] = experiment: Anti-inflammatory activity in carrageenan-induced paw edema Wistar rat model assessed as swelling thickness of paw at 10 mg/kg, po measured after 4 hrs by digital vernier caliper (reference value: 8.36 +/- 0.78 millimeter); type: functional
Rattus norvegicus [5] = experiment: Anti-inflammatory activity in arachidonic acid-induced paw edema Wistar rat model assessed as swelling thickness of paw at 20 mg/kg, po measured after 1 hr by digital vernier caliper (reference value: 6.51 +/- 0.37 millimeter); type: functional
Rattus norvegicus [6] = experiment: Anti-inflammatory activity in carrageenan-induced paw edema Wistar rat model assessed as swelling thickness of paw at 20 mg/kg, po measured after 4 hrs by digital vernier caliper (reference value: 8.36 +/- 0.78 millimeter); type: functional
Rattus norvegicus [7] = experiment: Cardio-protective activity in ISO-treated Wistar rat assessed as decrease in serum LDH level at 20 mg/kg, po; type: functional, organism-based
Procedure, shortened: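 Rats (n = 6/group) given ISO 100 mg kg−1 s.c., then oral test compound in 0.3% CMC; vehicle controls. Retro-orbital blood, serum separated at 4000 rpm, 4 °C, 10 min; LDH and CK-MB by commercial kits; mean ± SD.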

[8] = Acute toxicity in female Wistar rat assessed as animal mortality up to 500 mg/kg, po measured for 14 days; type: organism-based; details: in vivo, 336 h, time 14 day
Procedure, shortened: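 Followed OECD 423 guideline in healthy female Wistar rats weighing 200–250 g. Animals were housed at 25 ± 2 °C and 45–60% RH on a 12 h light/dark cycle, with free access to water and food.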

[9] = Toxicity in fasting Wistar rat assessed as ulceration at 10 mg/kg, po via gavage treated for 3 days consecutively by H and E staining based analysis (reference value: 0 %); type: organism-based; details: in vivo, 72 h, time 3 day; procedure, shortened: as §2
[10] = target: T1, Prostaglandin G/H synthase 1 (Ovis aries, UniProt P05979); experiment: Inhibition of ovine COX-1 using arachidonic acid as substrate in presence of hemin by TMPD reagent-based colorimetry
T1 sequence (P05979 whole entry): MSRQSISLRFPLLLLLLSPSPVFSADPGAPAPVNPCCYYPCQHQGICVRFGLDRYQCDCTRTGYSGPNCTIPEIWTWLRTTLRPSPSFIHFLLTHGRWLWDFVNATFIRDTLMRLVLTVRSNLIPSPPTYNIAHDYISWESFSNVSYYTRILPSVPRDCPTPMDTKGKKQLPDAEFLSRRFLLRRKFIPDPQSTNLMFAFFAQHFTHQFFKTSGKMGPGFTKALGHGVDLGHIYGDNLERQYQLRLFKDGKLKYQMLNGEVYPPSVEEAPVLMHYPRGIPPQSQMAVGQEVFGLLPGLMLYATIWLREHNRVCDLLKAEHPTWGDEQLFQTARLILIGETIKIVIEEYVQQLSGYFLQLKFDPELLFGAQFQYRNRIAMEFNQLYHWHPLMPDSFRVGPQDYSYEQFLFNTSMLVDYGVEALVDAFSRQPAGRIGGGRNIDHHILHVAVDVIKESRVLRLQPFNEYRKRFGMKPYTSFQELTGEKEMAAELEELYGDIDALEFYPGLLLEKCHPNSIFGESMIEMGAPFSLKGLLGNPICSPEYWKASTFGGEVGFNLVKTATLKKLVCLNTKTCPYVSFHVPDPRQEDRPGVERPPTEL

Rattus norvegicus [11] = experiment: Anti-inflammatory activity in carrageenan-induced paw edema Wistar rat model assessed as swelling thickness of paw at 20 mg/kg, po measured after 6 hrs by digital vernier caliper (reference value: 8.33 +/- 0.42 millimeter); type: functional
[12] = Toxicity in fasting Wistar rat assessed as ulcer score at 10 mg/kg, po via gavage treated for 3 days consecutively by H and E staining based analysis (reference value: 0); type: organism-based; details: in vivo, 72 h, time 3 day; procedure, shortened: as §2
Rattus norvegicus [13] = experiment: Anti-inflammatory activity in carrageenan-induced paw edema Wistar rat model assessed as swelling thickness of paw at 10 mg/kg, po measured after 2 hrs by digital vernier caliper (reference value: 8.65 +/- 0.53 millimeter); type: functional
Rattus norvegicus [14] = experiment: Anti-inflammatory activity in Wistar rat assessed as reduction in ADP/collagen-induced platelet aggregation at 20 mg/kg, po; type: functional, organism-based
Procedure, shortened: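 Platelet-rich plasma from treated rats (n = 6/group) adjusted to 4 × 10^8 platelets per ml in Tyrode's buffer. Absorbance read at 570 nm, then aggregation induced with ADP plus 5 μg ml−1 collagen. Plates incubated 5 min at 37 °C with shaking and absorbance re-read at 570 nm. Percent aggregation derived from the absorbance change.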

Rattus norvegicus [15] = experiment: Anti-inflammatory activity in carrageenan-induced paw edema Wistar rat model assessed as swelling thickness of paw at 20 mg/kg, po measured after 5 hrs by digital vernier caliper (reference value: 8.47 +/- 0.32 millimeter); type: functional
Rattus norvegicus [16] = experiment: Anti-inflammatory activity in carrageenan-induced paw edema Wistar rat model assessed as swelling thickness of paw at 5 mg/kg, po measured after 3 hrs by digital vernier caliper (reference value: 8.56 +/- 0.45 millimeter); type: functional
[17] = Toxicity in fasting Wistar rat assessed as ulcer score at 5 mg/kg, po via gavage treated for 3 days consecutively by H and E staining based analysis (reference value: 0); type: organism-based; details: in vivo, 72 h, time 3 day; procedure, shortened: as §2
Rattus norvegicus [18] = experiment: Anti-inflammatory activity in carrageenan-induced paw edema Wistar rat model assessed as inhibition of PGE2 level administered orally measured for 6 hrs by ELISA; type: functional, organism-based; details: dose 5-20 mg/kg, route po; procedure, shortened: as §1
Gastric mucosa = experiment: Antioxidant activity in gastric mucosal tissue in Wistar rat assessed as increase in GSH level at 20 mg/kg, po; type: functional, organism-based
Procedure, shortened: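 Fasted rats (n = 6/group) gavaged once daily for 3 days in 0.3% Na CMC and sacrificed 6 h after the final dose. Randomly chosen stomachs homogenized in cold PBS pH 7.4 and centrifuged at 1000 rpm for 10 min at 4 °C. Supernatant protein measured by Bradford assay; GSH and nitrate then measured by reported methods.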

SMILES | Activity (Rattus norvegicus [1]) | Activity [2] [%] | Activity (Rattus norvegicus [3]) [mm] | Activity (Rattus norvegicus [4]) [mm] | Activity (Rattus norvegicus [5]) [mm] | Activity (Rattus norvegicus [6]) [mm] | Activity (Rattus norvegicus [7]) | Activity [8] | Activity [9] [%] | IC50 [10] [µM] | Activity (Rattus norvegicus [11]) [mm] | Activity [12] | Activity (Rattus norvegicus [13]) [mm] | Activity (Rattus norvegicus [14]) | Activity (Rattus norvegicus [15]) [mm] | Activity (Rattus norvegicus [16]) [mm] | Activity [17] | inhibition (Rattus norvegicus [18]) | Activity (Gastric mucosa)
Clc1ccc(-c2nnc(CN3CCN(C(c4ccccc4)c4ccc(Cl)cc4)CC3)o2)cc1 (stereo not drawn) | Active | 0 | 4.11 | 3.32 | 1.94 | 3.22 | Active | Non-toxic | 1.38 | 34.1 | 3.41 | 0.02 | 3.96 | Active | 3.24 | 4.67 | 0 | Dose-dependent-effect | Active
O=[N+]([O-])c1ccc(-c2nnc(CN3CCN(C(c4ccccc4)c4ccc(Cl)cc4)CC3)o2)cc1 (stereo not drawn) | Active | 0.667 | 4.78 | 3.88 | 2.24 | 4.32 | Active | Non-toxic | 4.85 | 41.1 | 3.91 | 0.031 | 4.55 | Active | 3.96 | 4.87 | 0.01 | Dose-dependent-effect | Active
